Compound activity deposited in PubChem by Sanford-Burnham Center for Chemical Genomics.
Sampled rows, rich in hits. Any-hit rate of the full collection: about 1.5%.
NR1D1 modulator – Rev-erb alpha (human) modulation; Rev-erbα–FITC-DNA binding, fluorescence polarization, 90 min; activity, % at 10 µM; 370,000 compounds, 0.79% hits; AID 1259318;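 active means activity above about 14%, limit read from the data; passing the limit was not always enough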;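 further: 0% = DMSO wells with 35 nM protein and 100% = DMSO wells with 750 nM protein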
Target sequence (P20393 whole entry, looked up): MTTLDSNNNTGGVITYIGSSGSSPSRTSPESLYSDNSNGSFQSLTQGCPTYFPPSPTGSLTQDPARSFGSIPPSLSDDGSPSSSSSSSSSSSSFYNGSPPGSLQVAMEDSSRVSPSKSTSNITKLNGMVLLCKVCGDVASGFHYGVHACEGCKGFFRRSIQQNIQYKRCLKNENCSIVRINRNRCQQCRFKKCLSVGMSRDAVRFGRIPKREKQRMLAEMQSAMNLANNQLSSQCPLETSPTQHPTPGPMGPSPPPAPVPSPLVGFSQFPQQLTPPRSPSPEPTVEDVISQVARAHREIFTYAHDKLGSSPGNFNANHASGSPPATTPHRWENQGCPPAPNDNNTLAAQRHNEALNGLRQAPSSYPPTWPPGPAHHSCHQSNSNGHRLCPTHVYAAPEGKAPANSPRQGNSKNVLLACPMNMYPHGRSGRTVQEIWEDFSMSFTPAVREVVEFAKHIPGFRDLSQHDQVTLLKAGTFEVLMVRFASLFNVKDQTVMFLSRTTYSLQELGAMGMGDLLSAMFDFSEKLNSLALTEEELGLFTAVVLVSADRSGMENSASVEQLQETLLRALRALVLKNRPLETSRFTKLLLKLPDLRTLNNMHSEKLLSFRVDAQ
aDG glyco act – alpha-DG glycosylation activation. Pro5-aDG cells, alpha-DG glycosylation AlphaScreen (IIH6); 0% Pro5, 100% B10-LARGE cell signal. activation, % at 10 µM. 360,000 compounds, 0.22% hits;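 active means activation of at least 8% versus controls, or a plate z-score of at least 8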;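 further: Pro5 are CHO cells carrying HIG-tagged alpha-DG that lacks glycosylation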
CSN deneddyl inh – inhibitors of human CSN-mediated cullin deneddylation | inhibition, % at 12.5 µM | Purified CSN, SCF-Nedd8-OG deneddylation, fluorescence polarization | 360,000 compounds, 0.38% hits | Q92905;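 active means pattern-corrected inhibition above about 35%, with an unprinted fluorescence ratio check between 0.5 and 1.5, limit read from the data, passing the limit was not always enough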;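 further: 0% = enzyme with substrate and 100% = substrate without enzyme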
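Assay system: Purified human Csn5 enzyme expressed in HEK293T cells | Amount: Enzyme 0.24 nM | Measured by: Fluorescence polarization readout | Medium: Tris/NaCl/DTT buffer, pH 7.5 | Compound dosing: One concentration, 12.5 µM, 0.25% DMSO | Times: 90 min incubation of compound, enzyme and substrate at room temperature | Control set: no-enzyme wells high, enzyme-with-substrate wells low | Read-out: % inhibition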
HNF4A DNA FP – change in binding of human HNF4 alpha to DNA. HNF4a-FITC DNA binding, fluorescence polarization, 1 h. activity change, % at 10 µM. 360,000 compounds, 0.3% hits. AID 1224865; in the data active means activity change above about 30%, passing the limit was not always enough
The depositor's hits bear a star; . = no result given.

SMILES	NR1D1 modulator	aDG glyco act	CSN deneddyl inh	HNF4A DNA FP
O=C(NCCc1c[nH]c2ccccc12)OCc1cn(-c2cccc(C(F)(F)F)c2)nn1	1	.	.	.
COc1ccc2c(c1)[C@@]1(NCCc3c1[nH]c1ccc(OC)cc31)C(=O)N2	0	.	.	.
CSCCC(NC(=O)c1ccco1)C(=O)NCCc1ccc(Cl)cc1 (stereo not drawn)	4	0	37*	1
CN1CCc2c(sc(/N=C/c3c[nH]c4ccccc34)c2C(N)=O)C1	-13	0	115*	32
CNC[C@@H](O)c1ccc(O)c(O)c1	2	.	.	.
COc1cc(/C=C(\C#N)c2nc(-c3cc4ccccc4oc3=O)cs2)ccc1O	-3	-1	28	41
Cc1ccc(C2CC(=O)C=C(Nc3ccc(Cl)cc3)C2)cc1 (stereo not drawn)	-4	0	3	35*
Nn1c(SCC(=O)Nc2ccc(OCc3ccccc3)cc2)nnc1-c1cc(-c2ccccc2)n[nH]1	-6	.	.	.
CC1CN(C(=O)/C=C/c2cccc([N+](=O)[O-])c2)CC(C)O1 (stereo not drawn)	-2	0	-3	4
N#Cc1cccc(-n2cc(COC(=O)NCCc3ccccc3)nn2)c1	2	.	.	.
COC(=O)[C@]12C[C@H](CC(=O)N3CCN(C(=O)c4ccco4)CC3)C(=O)N(Cc3ccco3)C1=C[C@H](C(C)C)O[C@@H]2C1CC1	4	.	.	.
Cc1ccc(-c2nc3c(c(=O)[nH]c(=O)n3Cc3ccccc3)n2Cc2ccccc2)o1	0	0	-1	2
Cc1cc(OCC(C)CN2CCC(C(O)(c3ccccc3)c3ccccc3)CC2)ccc1Br (stereo not drawn)	3	.	.	.
Cc1cccc(N(Cc2cc3ccc(C)cc3[nH]c2=O)S(=O)(=O)c2ccccc2)c1	21	0	-2	0
C=CCN1C(=O)C2(NNc3ccccc3O2)c2ccccc21 (stereo not drawn)	3	1	29	71*
C=CCN=C1S/C(=C\c2ccc(N(C)C)cc2)C(=O)N1CC=C	-23	0	16	36*
CCCCN1C(=O)C2(NNc3ccccc3O2)c2ccccc21 (stereo not drawn)	-4	0	7	69*
CC(C)(C)c1ccc(C(=O)Nc2cc(Cl)ccc2C(=O)O)cc1	-4	.	.	.
COC(=O)c1ccc(C23CC4(C2)[C@H](CN(Cc2cccnc2)[C@@H]4c2ccccc2)C3c2ccccc2)cc1 (stereo partly drawn)	6	0	4	12
CCOC(=O)Cc1nc(N2CCN(C(=O)C3CCCO3)CC2)c2c(C)c(C(=O)OCC)sc2n1 (stereo not drawn)	-3	.	.	.
COC(=O)CCC(=O)OC1(C)C(=O)C=C2C=C(c3ccsc3)OC=C2C1=O (stereo not drawn)	.	0	38*	8
COc1ccc(-c2cc(N3CCN(CCO)CC3)n3nccc3n2)cc1	-6	0	-5	5
CCOC(=O)[C@]12CCCCC/C=C\1N(Cc1ccc(OC)cc1)C(=O)[C@H]2CC(=O)NCc1cccc(C(F)(F)F)c1	-1	.	.	.
Cc1onc(-c2ccccc2Cl)c1C(=O)NCc1ccco1	-21	0	49*	-12
COc1ccc(C2Nc3ccccc3C(=O)N2Cc2ccc(C)o2)cc1COc1c(C)cccc1C (stereo not drawn)	3	.	.	.
SMILES	NR1D1 modulator	aDG glyco act	CSN deneddyl inh	HNF4A DNA FP
OC(COCc1ccccc1)CN1CCCC1 (stereo not drawn)	-5	0	37*	4
CC(C)(C)OC(=O)NCc1ccc(NC(=O)c2nc[nH]c2C(=O)NCCCCCCNC(=O)c2[nH]cnc2C(=O)Nc2ccc(CNC(=O)OC(C)(C)C)cc2)cc1	8	0	17	46*
COc1ccccc1-c1ccc2c(c1)C(C)(Cc1ccc(F)c(Cl)c1)C(=O)N2 (stereo not drawn)	12	0	-6	3
Cc1ccc(-n2c(=O)c3cc4c(=O)n(-c5ccc(C)c(C)c5)c(=O)c4c(C(=O)c4ccc(C(=O)O)cc4)c3c2=O)cc1C	0	0	84*	-58
CCOc1cc2c(cc1/C=C/c1noc(C)c1[N+](=O)[O-])OC(C)C2 (stereo not drawn)	4	0	47*	106
Cn1cccc1C(C#N)(CC#N)c1cccc(F)c1C#N (stereo not drawn)	-2	0	101*	2
N#Cc1cccc(NC(=O)OCCN2C(=O)CCC23CCC(c2ccc(Cl)cc2)CC3)c1 (stereo not drawn)	6	.	.	.
N#Cc1ccc(COc2ccc(CCO)cc2-n2nc3ccccc3n2)cc1	1	0	100*	-1
Clc1ccc(-c2ccc(-c3nn4c(-c5ccco5)nnc4s3)o2)cc1	-12	1	31	-20
COC(=O)[C@]12C[C@H](CC(=O)NCCCN3CCCC3=O)C(=O)N(Cc3ccco3)C1=C[C@H](C(C)C)O[C@@H]2C1CC1	0	.	.	.
N#CCC[C@H]1CC[C@]2(CCCN(C(=O)c3ccccc3)C2)O1	1	.	.	.
Nc1c(C(=O)O)sc2nc(-c3ccccc3)cc(-c3ccc(F)cc3)c12	4	0	8	35*
O=[N+]([O-])c1cccc(N=Nc2ccc(O)cc2O)c1	15	0	3	-3
CCOC(=O)C(=CNc1ccc2c(c1)c1ccccc1n2CC)C(=O)OCC	1	0	1	36*
CCCCC(CC)CN=C(N)NC(N)=NCCCCCCN=C(N)NC(N)=NCC(CC)CCCC (stereo not drawn)	.	0	127*	98*
CCC(C)NC(=O)C1CCN(S(=O)(=O)c2ccc3[nH]c(=O)oc3c2)CC1 (stereo not drawn)	-3	.	.	.
CN1/C(=C\C=N\NC(=O)c2ccc(O)cc2)C(C)(C)c2ccccc21	-2	1	33	38*
CCc1ccccc1NC(=O)CN1CCN(CC(=O)Nc2ccc3c(c2)OC2(CCCCC2)O3)CC1	-7	0	46*	0
Cc1nn(C)c(C)c1CN(C)S(=O)(=O)c1ccc2ccccc2c1	-2	6.5*	5	-4
COc1ccc(S(=O)(=O)NCc2ccncc2)cc1OC	-5	1	3	2
COc1ccc(C)cc1Nc1n[n+](-c2ccccc2)c(-c2ccc(N(C)C)cc2)s1	6	0	15	68*
Cc1ccc(/C=C(\C#N)C(=O)Nc2c(C)cccc2C)s1	0	0	35*	29
O=C(COc1ncnc2ccccc12)NCCC1=CCCCC1	-3	0	0	-3
CN(CC(=O)Nc1ccccc1C(=O)NC1CC1)Cc1cccs1	-3	0	5	1
N#Cc1ccc(/C=C2\CC3(OC(=O)c4ccc(Cl)cc4)CCCN2C3)cc1 (stereo not drawn)	-10	.	.	.
O=C(O)c1ccc(N/N=C/C2=C(N3CCOCC3)C(=C\c3ccccc3)/CC2)cc1	-2	0	11	35*
CC(=O)Nc1ccc(S(=O)(=O)Nc2onc(C)c2C)cc1	-2	.	.	.
O=C1OC(Nc2cc(Br)cc3cccnc23)c2ccccc21 (stereo not drawn)	-23	7.4*	1	-1
C=CCN1[C@H](CC(C)C)COc2cccc(N3CCSCC3)c2S1(=O)=O	2	.	.	.
O=c1ccc(-c2ccc(S(=O)(=O)NCc3cccc(Br)c3)s2)n[nH]1	-1	0	-4	36*
